Source: ChEMBL document CHEMBL4145607, “Tamarixetin Exhibits Anti-inflammatory Activity and Prevents Bacterial Sepsis by Increasing IL-10 Production” (J Nat Prod, 2018)
The source made the active and inactive calls. The rule behind the calls is not given here.

Assays:
[1] = tested on: Mus musculus; assay: Antiinflammatory activity in Balb/c mouse model of LPS-induced endotoxemia assessed as increase in IL10 producing B10 population in splenocyte at 1 mg/kg, ip pretreated for 1 hr followed by LPS-challenge measured after 12 hrs by flow cytometric analysis; type: functional, organism-based
[2] = tested on: Mus musculus; assay: Antiseptic activity in Balb/c mouse model of Escherichia coli K1 infection-induced sepsis assessed as reduction in bacterial count in lungs at 1 mg/kg, ip pretreated for 1 hr followed by Escherichia coli K1 infection measured after 12 hrs; type: functional, organism-based
Procedure, shortened: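 Pretreatment was 1 mg·kg−1 i.p. 1 h before i.p. E. coli K1 (1 × 10^6 CFU per mouse) in BALB/c mice. At 12 h, lungs, liver and kidneys were homogenized in PBS and diluted 1:1000. 10 μL was plated on LB agar, incubated 24 h at 37 °C, and colonies counted.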

[3] = tested on: BMDC; assay: Inhibition of LPS-induced immune response in C57BL/6 mouse BMDC assessed as increase in IL10 secretion up to 25 uM pretreated for 30 mins followed by LPS-challenge measured after 6 hrs by ELISA; type: functional, cell-based
Procedure, shortened: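 Mouse BMDCs (female C57BL/6 bone marrow, GM-CSF-derived, ≥90% CD11c+ on day 7) pretreated 30 min with graded compound concentrations, then stimulated with LPS 50 ng/mL for 6 h. Supernatant TNF-α, IL-6, IL-10 and IL-12p70 quantified by sandwich ELISA. Mean ± SEM vs LPS-only cells; experiments repeated at least three times.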

[4] = tested on: BMDC; assay: Inhibition of Escherichia coli DH5alpha infection-induced immune response in C57BL/6 mouse BMDC assessed as reduction in TNFalpha secretion at 25 uM pretreated for 30 mins followed by Escherichia coli DH5alpha infection for 6 hrs by ELISA; type: functional, cell-based
Procedure, shortened: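 C57BL/6 BMDCs received 25 μM compound and E. coli DH5α, 3 × 10^6 CFU·mL−1. Schedules were: compound 30 min before a 6 h infection; co-addition for 6 h; or compound for 30, 60, 90 or 120 min plus 6 h infection. Supernatant TNF-α, IL-6, IL-10 and IL-12p70 were measured by ELISA. At least three experiments in triplicate.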

[5] = tested on: BMDC; assay: Inhibition of LPS-induced immune response in C57BL/6 mouse BMDC assessed as reduction in TNFalpha secretion at 25 uM treated 6 hrs post LPS-challenge measured after 60 to 120 mins by ELISA; type: functional, cell-based
Procedure, shortened: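 Bone marrow DCs from 6-week-old female C57BL/6 mice, RBC-lysed, cultured in RPMI-1640/10% FBS with 10 ng/mL rmGM-CSF, 37 °C, 5% CO2. Cells given LPS 50 ng/mL for 6 h, then 25 μM compound added for 30, 60, 90 or 120 min. Supernatant TNF-α, IL-6, IL-10, IL-12p70 measured by sandwich ELISA. Mean ± SEM, compared with LPS-only DCs.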

[6] = tested on: Mus musculus; assay: Antiseptic activity in Balb/c mouse model of Escherichia coli K1 infection-induced sepsis assessed as reduction in serum IL6 level at 1 mg/kg, ip pretreated for 1 hr followed by Escherichia coli K1 infection measured after 2 hrs by ELISA; type: functional, organism-based
Procedure, shortened: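 BALB/c mice received 1 mg·kg−1 i.p. 1 h before i.p. E. coli K1 RS218, 1 × 10^6 CFU per mouse. Serum was collected at 2 h, and TNF-α, IL-6 and IL-10 were quantified by sandwich ELISA. Means ± SEM.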

[7] = biological target: T1, Toll-like receptor 4 (Mus musculus) (UniProt Q9QUK6); assay: Inhibition of LPS-induced TLR4 activation in C57BL/6 mouse BMDC assessed as reduction in ERK phosphorylation at 25 uM pretreated for 30 mins followed by LPS-challenge measured after 15 to 90 mins by Western blot analysis; type: cell-based
T1 sequence (whole entry): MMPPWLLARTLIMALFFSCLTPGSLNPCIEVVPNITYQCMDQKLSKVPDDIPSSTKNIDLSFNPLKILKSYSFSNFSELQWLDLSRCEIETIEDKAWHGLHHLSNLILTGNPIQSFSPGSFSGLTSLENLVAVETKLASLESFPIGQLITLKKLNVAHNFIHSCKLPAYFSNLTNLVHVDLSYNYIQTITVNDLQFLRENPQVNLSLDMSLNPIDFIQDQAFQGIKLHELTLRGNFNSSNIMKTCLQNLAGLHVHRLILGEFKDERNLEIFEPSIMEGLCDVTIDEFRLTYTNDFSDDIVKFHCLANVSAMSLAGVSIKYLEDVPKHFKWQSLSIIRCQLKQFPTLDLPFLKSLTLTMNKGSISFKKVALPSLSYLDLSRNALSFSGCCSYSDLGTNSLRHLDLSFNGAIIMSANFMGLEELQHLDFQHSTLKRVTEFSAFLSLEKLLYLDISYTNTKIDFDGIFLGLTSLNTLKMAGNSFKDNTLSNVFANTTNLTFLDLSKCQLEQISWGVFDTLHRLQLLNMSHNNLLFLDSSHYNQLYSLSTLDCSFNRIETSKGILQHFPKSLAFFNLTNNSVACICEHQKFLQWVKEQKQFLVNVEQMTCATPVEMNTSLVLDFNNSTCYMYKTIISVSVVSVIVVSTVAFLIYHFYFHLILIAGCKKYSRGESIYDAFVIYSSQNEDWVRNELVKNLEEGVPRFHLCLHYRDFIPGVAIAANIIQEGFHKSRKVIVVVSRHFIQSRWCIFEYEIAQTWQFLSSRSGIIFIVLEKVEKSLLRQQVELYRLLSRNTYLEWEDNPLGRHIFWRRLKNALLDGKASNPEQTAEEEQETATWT
Procedure, shortened: (§1)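 BMDCs were pretreated 30 min with 25 μM compound, then stimulated with LPS 50 ng·mL−1 for the indicated times. Lysates (25 μg protein) were run on 10% SDS-PAGE and immunoblotted for phospho/total ERK, JNK, p38 and Akt, plus COX-2, IκBα and α-tubulin, with ECL detection. Representative of three experiments.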

[8] = tested on: Mus musculus; assay: Antiinflammatory activity in Balb/c mouse model of LPS-induced endotoxemia assessed as reduction in infiltration of immune cells at 1 mg/kg, ip pretreated for 1 hr followed by LPS-challenge measured after 12 hrs by hematoxylin and eosin staining based microscopic analysis; type: functional, organism-based
Procedure, shortened: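 Dosing was 1 mg·kg−1 i.p. 1 h before LPS 10 mg·kg−1 i.p. in BALB/c mice. At 12 h lungs were perfused and formalin-fixed, then paraffin-embedded. 5 μm sections were H&E-stained and imaged by microscope. Representative of three independent experiments.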

[9] = tested on: Mus musculus; assay: Antiseptic activity in Balb/c mouse model of Escherichia coli K1 infection-induced sepsis assessed as reduction in serum endotoxin level at 1 mg/kg, ip pretreated for 1 hr followed by Escherichia coli K1 infection measured after 12 hrs by chromogenic assay; type: functional, organism-based
Procedure, shortened: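 BALB/c mice dosed i.p. 1 h before i.p. E. coli K1 (1 × 10^6 CFU per mouse), sera taken at 12 h. Serum diluted 10-fold in endotoxin-free PBS, LAL chromogenic end-point assay; background subtracted, quantified against E. coli endotoxin standard, reported as EU·mL−1.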

[10] = biological target: T1, Toll-like receptor 4 (Mus musculus); assay: Inhibition of LPS-induced TLR4 activation in C57BL/6 mouse BMDC assessed as reduction in p38 phosphorylation at 25 uM pretreated for 30 mins followed by LPS-challenge measured after 15 to 90 mins by Western blot analysis; type: cell-based; procedure, shortened: as §1

In the case of `COc1ccc(-c2oc3cc(O)cc(O)c3c(=O)c2O)cc1O` [TAMARIXETIN], the Activity [1] is reported as “Active”, the Activity [2] is reported as “Active” and the inhibition [3] is reported as “Active”. For the same molecule, the inhibition [4] was “Active”, the inhibition [5] was “inactive” and the Activity [6] was “Active”. The inhibition [7] was “inactive”, the Activity [8] was “Active” and the Activity [9] was “Active”. The inhibition [10] was “Active”.
